The test system of experiment [1] is Trypanosoma brucei. In words: Inhibitory activity against Trypanosoma brucei. The format is functional, organism-based. Summed up: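 Parasites cultured free in serum-containing medium without macrophages; prodrugs tested in vitro against the cultures.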
Experiment [2] relates to Trypanosoma cruzi. Briefly: Inhibitory activity against Trypanosoma cruzi. The experiment is classed as functional, organism-based. Summed up:
(§1)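 Parasites grown inside host macrophages in serum-containing medium, so compounds must cross the macrophage and parasite membranes; tested in vitro.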

The test system of experiment [3] is Leishmania infantum. In words: Inhibitory activity against Leishmania […]. The experiment is classed as functional, organism-based. Summed up: as §1
Experiment [4] concerns Plasmodium falciparum. In words: Inhibitory activity against Plasmodium falciparum. The experiment is classed as functional, organism-based.
Experiment [5] deals with MRC5. Briefly: Cytotoxicity against human MRC5 cells. The experiment is classed as functional, cell-based.

Structures are written as SMILES.

The record followed here is ChEMBL document CHEMBL1138089, “Cell permeation of a Trypanosoma brucei aldolase inhibitor: evaluation of different enzyme-labile phosphate protecting groups” (Bioorg Med Chem Lett, 2006).

In the case of `CC(C)(C)C(=O)SCCOP(=O)(OCCSC(=O)C(C)(C)C)Oc1ccc(O)c(C=O)c1`, the IC50 in experiment [1] was 16 µM; in experiment [2], 15 µM; in experiment [3] it was 25 µM; in experiment [4] it was 12 µM; in experiment [5], 6 µM.
Taken in the same sequence, the figures for `CC(=O)OCCSSCCOP(=O)(OCCSSCCOC(C)=O)Oc1ccc(O)c(C=O)c1` were over 50 µM, over 50 µM, over 50 µM, over 50 µM and over 50 µM.
In the case of `CC(=O)Oc1ccccc1CCC(=O)OCOP(=O)(OCOC(=O)CCc1ccccc1OC(C)=O)Oc1ccc(O)c(C=O)c1`, the half-maximal inhibitory concentration (IC50) in experiment [1], in experiment [2], in experiment [3], in experiment [4] and in experiment [5] was over 50 µM each time.
For `O=Cc1cc(OP(=O)(O)O)ccc1O`, the IC50 in experiment [1], in experiment [2], in experiment [3], in experiment [4] and in experiment [5] was over 50 µM in each case.
As for `CC(C)(C)C(=O)OCOP(=O)(OCOC(=O)C(C)(C)C)Oc1ccc(O)c(C=O)c1`, the IC50 in experiment [1] is 20 µM; in experiment [2], over 50 µM; in experiment [3] it was over 50 µM; in experiment [4], over 50 µM; in experiment [5], over 50 µM.
